The full list was thinned out, with hits kept by preference.
PGC1a Ac signal: raises PGC1a acetylation signal in U2OS cells. U2OS PGC1a acetylation AlphaScreen, overnight. activation, % at 15.6 µM. hit rate 0.21% among 350,000;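 active means every replicate reaching activation of at least 50%, whatever the mean replicate activation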;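 further: hits raise the AlphaScreen acetylation signal above neutral controls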
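System – flag-PGC1a/GCN5 U2OS cells · Quantity – 7000 U2OS cells per well · Signal – AlphaScreen proximity luminescence, anti-acetyl-lysine antibody · Schedule – overnight compound treatment, 37 °C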
An asterisk follows results filed as active.

SMILES	PGC1a Ac signal
COc1cccc(S(=O)(=O)N[C@H]2CC[C@H](CC(=O)NCc3ccc(F)cc3)O[C@@H]2CO)c1	-55
Cc1cc(C(=O)NNC(=S)NCc2ccccc2)no1	-45
COc1ccc(Cn2nnnc2C(C(C)C)N(Cc2ccco2)Cc2cccs2)cc1 (stereo not given)	56*
Cc1ccccc1OCC(=O)OCC(=O)NCc1ccc2c(c1)OCO2	68*
COc1ccc(/C=C/c2cc(-c3ccc(C)cc3)o[n+]2C)cc1	121*
COC(=O)C1=NN(C(=O)c2ccccc2)C(O)(c2ccc([N+](=O)[O-])cc2)C1 (stereo not given)	115*
CCCCOc1ccc(C(=O)C(CN2CCOCC2)c2ccccc2)cc1 (stereo not given)	-80
COc1ccc(CN(C)C[C@@H]2Oc3ccc(NS(=O)(=O)c4c(C)noc4C)cc3C(=O)N([C@H](C)CO)C[C@H]2C)cc1	-51
Cn1c(=O)c2cc(S(=O)(=O)NCCC(=O)NCc3ccccc3Cl)ccc2n(C)c1=O	-47
O=C(COC(=O)c1cc[n+]([O-])cc1)Nc1cccc(Cl)c1Cl	-48
Cn1nnnc1Sc1ncnc2scc(-c3ccc[nH]3)c12	91*
COC(=O)/C(=C\Nc1cccc(Cl)c1C)c1ncc(C(F)(F)F)cc1Cl	-41
Cc1cccn2c(=O)c3cc(C(=O)NCc4ccco4)c(=N)n(CCc4ccccc4)c3nc12	-55
C=CCNC(=S)N1CCN(CCN=CC2=C(O)CC(c3ccco3)CC2=O)CC1 (stereo not given)	-40
Cc1occc1C(=O)N/N=C/C(Br)=C/c1ccccc1	164*
Nc1nnc(SCC(=O)NC2CCCCC2)n1-c1ccccc1	62*
CCC(=O)N[C@H]1CC[C@H](CCNC(=O)Nc2ccc(C(F)(F)F)cc2)O[C@H]1CO	-60
CCC(C)(C)NC(=O)c1ccc2c(c1)S(=O)(=O)c1ccccc1C2=O	-54
COc1cc2[nH]c(=O)n(CCCC(=O)NCCc3ccccc3)c(=O)c2cc1OC	84*
Cn1nc(-c2ccccc2F)c2cc(C(=O)N3CCN(C(=O)c4ccco4)CC3)sc21	82*
CC(=O)NC(c1cccc(F)c1)c1nc(-c2cccc(C(C)C)c2)cs1 (stereo not given)	-100
C=CCN=C1S/C(=C/c2ccc([N+](=O)[O-])cc2)C(=O)N1CC=C	-42
Cc1noc(C)c1NC(=O)N[C@H]1C=C[C@H](CC(=O)NCc2ccc(Cl)c(Cl)c2)O[C@H]1CO	-49
O=C1C(Nc2ccccc2)=C/C(=N/S(=O)(=O)c2cccs2)c2ccccc21	-59
COc1ccc(NC(=O)Cn2ncc(Cl)c(Cl)c2=O)cc1S(=O)(=O)N1CCOCC1	105*
SMILES	PGC1a Ac signal
Cc1ccc(NC(=S)c2ccncc2)c(C)c1	164*
CC(=O)[C@H]1CC[C@H]2[C@@H]3CC=C4C[C@@H](OS(=O)(=O)O)CC[C@]4(C)[C@H]3CC[C@]12C	-47
COc1ccc(C(=O)C(CN2CCCC2)c2ccccc2)cc1 (stereo not given)	167*
Nc1nccc(-c2ccc(-n3cnc4ccccc43)cc2)n1	-44
COc1cc(C(C)=O)ccc1OCC(O)CN1CCN(c2ccc(C)c(C)c2)CC1 (stereo not given)	-40
Clc1ccc2nc(COc3ccccc3)[nH]c2c1	89*
C/C=C/Cn1c(SCc2ccc(Cl)cc2)nc2c1c(=O)[nH]c(=O)n2C	-50
COc1ccc(-c2[nH]ncc2-c2ccc3c(c2)OCCO3)c(O)c1	-53
COc1cccc(C(=O)N/N=C/C(Br)=C/c2ccccc2)c1	101*
O=C(CCNC(=O)C1CCN(S(=O)(=O)c2ccc(F)cc2)CC1)NCc1ccccc1Cl	64*
CC(C)NC(=O)NCC[C@@H]1CC[C@H](NS(=O)(=O)c2ccc(-c3ccccc3)cc2)[C@@H](CO)O1	65*
CCOC(=O)/C(C#N)=C1/C(=O)N(Cc2ccccc2)c2ccccc21	-73
Cn1cc(C(=O)N/N=C/C(Br)=C\c2ccccc2)ccc1=O	128*
Cc1ccc(/C=C2/CNC/C(=C/c3ccc(C)cc3)C2=O)cc1	-74
CCN1/C(=C/c2ccc3cccc(C)c3[n+]2CC)Sc2ccccc21	185*
CCOc1cc(/C=N/N=C(N)N)ccc1OCc1ccc(Cl)cc1	-56
COc1ccc(F)cc1CN1CCN(CC(=O)N2CCc3ccccc32)CC1	-44
O=C(CCCc1nc(-c2ccccc2Cl)no1)NCc1cccnc1	98*
C=CCOc1ccccc1CNc1ccc2[nH]c(=O)[nH]c2c1	-44
CCc1ccc(-c2cn3nc(-c4ccccc4)cnc3n2)cc1	-45
CC1CCCN(S(=O)(=O)c2ccc3c(c2)n(C)c(=O)c(=O)n3C)C1 (stereo not given)	-49
CCc1c(C(=O)NC2CCCCC2)[nH]c(C)c1C(C)=O	-93
COc1ccc(CN(C)C[C@@H]2Oc3ccc(NS(=O)(=O)c4c(C)noc4C)cc3C(=O)N([C@@H](C)CO)C[C@@H]2C)cc1	-56
CCn1c(=O)c2c(cnn2C)c2ccccc21	-30
CC(C)(C)OC(=O)N1CCCC(C(=O)Nc2cccc(C(=O)NCc3ccccc3)c2)C1 (stereo not given)	64*
SMILES	PGC1a Ac signal
O=C/C=C/c1ccc(-c2ccccc2)cc1	74*
O=C(CSc1ccc(Cl)cc1)N/N=C/c1ccc([N+](=O)[O-])o1	92*
COc1ccc([N+](=O)[O-])c(S(=O)(=O)c2ccc(Cl)cc2)n1	-45
NS(=O)(=O)c1ccc(CCNC(=O)c2ccc3nc4ccc(Cl)cc4c(=O)n3c2)cc1	85*
COc1ccc(C2CCc3cc4c(cc3C2=NOC(C)=O)OCO4)cc1OC (stereo not given)	56*
C[C@H](CO)N1C[C@H](C)[C@H](CN(C)Cc2ccncc2)OCc2cn(nn2)CCCC1=O	-59
CCOC(=O)N1CCC(N(CCN(C)C)C(=S)Nc2cccc(OC)c2)CC1	-45
C=C[C@H]1CN2CCC1C[C@H]2[C@H](O)c1ccnc2ccc(OC)cc12 (stereo not given in full)	-48
COc1ccc(Nc2nc(N)c(C(=O)c3ccc(OC)cc3)s2)cc1	83*
O=C(NNS(=O)(=O)c1ccc(F)cc1)c1ccc(S(=O)(=O)N2CCCCC2)cc1	-41
c1ccc(N2CCN(C3CC4CCC3C4)CC2)cc1 (stereo not given)	-53
O=C(N/N=C/c1ccc(F)cc1)c1c(O)c2ccccc2[nH]c1=O	-45
C[C@@H]1CN([C@@H](C)CO)C(=O)c2cc(NS(=O)(=O)c3ccc(F)cc3)ccc2O[C@@H]1CN(C)S(=O)(=O)c1ccc(Cl)cc1	-43
COc1cc(CN2C[C@@H]3N[C@H](C2)C3c2ccc(-c3cccc(OC)c3)cc2)cc(OC)c1 (stereo not given in full)	69*
COCCNC(=O)CCc1c(C)nc2c(c(C)nn2-c2ccc(C)c(C)c2)c1C	-78
O=C(O)c1cccn1Cc1ccccc1F	-54
C[C@@H]1CN([C@H](C)CO)C(=O)c2cccc(NC(=O)c3nc4ccccc4s3)c2O[C@@H]1CN(C)CC1CCCCC1	-59
Cc1ccc(C)c(NC(=O)c2nnn(Cc3ccccc3)c2N)c1	-47
O=C(C[C@H]1CC[C@H](NC(=O)C2CCC2)[C@@H](CO)O1)NCC1CC1	-57
CN(C)S(=O)(=O)c1cc(NC(=O)CN2CCc3ccccc32)ccc1Cl	-75
CCCCNC(=O)C1CCN(Cc2ccccn2)CC1	-46

Screens (PubChem BioAssay)
